Measured values reported in the RNAGym collection of RNA variant scans (doi:10.1038/s41586-018-0170-7).

B1: tRNA (parent)
chain: GUUCCGUUGGCGUAAUGGUAACGCGUCUCCCUCCUAAGGAGAAGACUGCGGGUUCGAGUCCCGUACGGAACG

Variants of: B1
Test: yeast fitness, log relative to wild type (ln ratio); higher = fitter; tRNA-Arg(CCU), competitive growth, 37 C, 1 M NaCl
Outline: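 A combinatorial tRNA-Arg(CCU) variant library was carried on a HIS3 centromeric plasmid in BY4742 lacking the chromosomal gene, from two independent transformations. Pools grew 4 generations in SC-HIS at 30 °C, then ~6.5 generations (~26.5 h) in SC-HIS 1M NaCl at 37 °C, with three outputs per input. Variants were counted by 125 bp paired-end Illumina sequencing. Fitness is ln of each genotype's generations (OD-scaled log2 output/input frequency, inverse-variance weighted across replicates) over the wild-type's.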

Variant | yeast fitness (ln)
G1A U2G C27U C66U A70G C71U | -0.321
G1A U2G C27U C66A A70U C71U | -0.243
G1A U2G G6A C27U C66U A70G C71U | -0.309
G1A U2G C27U A43C C66U A69G A70U C71U | -0.332
G1A U2G C46U A70G C71U | -0.166
G1A U2G C27U C46U A69G C71U | -0.206
G1A U2G C27U C66U A69G C71U | -0.395
G1A U2G C27U A43C C66U C71U | -0.452
G1A U2G G6A C27U A43C A70U C71U | -0.365
G1A U2G C66U A69G A70U | -0.197
G1A U2G C66U A69G A70G | -0.243
G1A U2G C46U | -0.0473
G1A U2G G6A C66U A69G A70U C71U | -0.33
G1A U2G G6A A69G C71U | -0.244
G1A U2G C46U A69G A70U C71U | -0.0215
G1A U2G C27U A43C C66U A69G A70U | -0.363
G1A U2G C27U A43C C66U A69G A70G | -0.492
G1A U2G C27U C66A C71U | -0.147
G1A U2G C27U C66A A69G A70U C71U | -0.342
G1A U2G G6A C66U A69G A70G C71U | -0.366
G1A U2G C66U A69G A70G C71U | -0.165
G1A U2G C27U A43C C46U C66U A69G C71U | -0.383
G1A U2G C27U C66A A69G A70G C71U | -0.265
G1A U2G C27U A69G A70G C71U | -0.241

Variant | yeast fitness (ln)
G1A U2G G6A A43C C66U A70U | -0.434
G1A U2G C27U C66A A70U | -0.165
G1A U2G C27U C66A A70G | -0.25
G1A U2G C27U C46U C66A A69G A70G C71U | -0.247
G1A U2G G6A C46U C66A A69G A70G C71U | -0.354
G1A U2G C46U C66A C71U | -0.0962
G1A U2G G6A A70U | -0.0829
G1A U2G G6A A70G | -0.16
G1A U2G C27U A43C C66U A70U | -0.282
G1A U2G C27U A43C C66U A70G | -0.315
G1A U2G C66U A70G C71U | -0.187
G1A U2G G6A C27U A69G A70U | -0.256
G1A U2G G6A C27U A69G A70G | -0.428
G1A U2G G6A C27U C66U A70U | -0.234
G1A U2G G6A C27U C66U A70G | -0.349
G1A U2G C27U A43C C46U C66U A69G A70G | -0.282
G1A U2G C27U A43C C46U C66U A69G A70U | -0.462
G1A U2G G6A C27U A43C C66U | -0.348
G1A U2G C46U A70U C71U | 0.00364
G1A U2G G6A C27U A43C C66U A69G A70U | -0.387
G1A U2G G6A C27U A43C C66U A69G A70G | -0.447
G1A U2G C27U C46U C66U A69G A70U C71U | -0.429
G1A U2G G6A A43C C66U A69G A70U C71U | -0.396
G1A U2G C27U C46U C66A A69G A70U | -0.191

Variant | yeast fitness (ln)
G1A U2G G6A C27U C46U A69G A70G C71U | -0.332
G1A U2G G6A C27U C66U C71U | -0.344
G1A U2G G6A C27U A43C C46U C66A A70G C71U | -0.478
G1A U2G G6A A43C A70G C71U | -0.224
G1A U2G G6A A43C C46U C66U C71U | -0.177
G1A U2G C27U C46U A69G A70U C71U | -0.18
G1A U2G G6A C27U A43C C46U C66U A70U | -0.226
G1A U2G G6A C27U A43C C46U C66U A70G | -0.216
G1A U2G G6A C27U C71U | -0.263
G1A U2G G6A A43C C46U C66U A69G A70G C71U | -0.206
G1A U2G C27U A43C C66A A70G | -0.255
G1A U2G C27U A43C C66A A70U | -0.195
G1A U2G G6A C27U A43C | -0.235
G1A U2G C27U C66U A69G A70G | -0.26
G1A U2G C27U C66U A69G A70U | -0.35
G1A U2G G6A C27U A43C C46U C71U | -0.42
G1A U2G G6A C27U C46U C66A A69G A70G C71U | -0.317
G1A U2G C46U A69G C71U | -0.0958
G1A U2G G6A A43C C46U A70U C71U | -0.14
G1A U2G C27U A69G | -0.145
G1A U2G C27U C66U C71U | -0.244
G1A U2G G6A A70G C71U | -0.172
G1A U2G C27U A43C C46U C71U | -0.0914
G1A U2G G6A C27U C46U C66U C71U | -0.196

Variant | yeast fitness (ln)
G1A U2G G6A | -0.0537
G1A U2G C27U A69G A70G | -0.242
G1A U2G C27U A69G A70U | -0.188
G1A U2G G6A C27U C46U | -0.154
G1A U2G C27U C46U C66U A70G C71U | -0.218
G1A U2G G6A C27U C46U A69G C71U | -0.269
G1A U2G G6A C27U C46U C66U A69G A70G C71U | -0.407
G1A U2G G6A C46U C66U A69G A70G C71U | -0.413
G1A U2G C66A A70U | -0.0922
G1A U2G C66A A70G | -0.114
G1A U2G G6A C46U C66A A70U C71U | -0.134
G1A U2G G6A A43C C71U | -0.276
G1A U2G G6A C27U C46U C66U | -0.258
G1A U2G C66U A69G C71U | -0.254
G1A U2G G6A C66A A69G A70G C71U | -0.257
G1A U2G C66U A70U | -0.131
G1A U2G C66U A70G | -0.161
G1A U2G G6A C27U A43C A69G A70G | -0.341
G1A U2G G6A C27U A43C A69G A70U | -0.379
G1A U2G G6A C66A A70U C71U | -0.119
G1A U2G G6A C27U A43C A69G A70U C71U | -0.484
G1A U2G C66A | -0.0852
G1A U2G C66U | -0.159
G1A U2G C27U C66A A70G C71U | -0.306

Variant | yeast fitness (ln)
G1A U2G C27U A43C C71U | -0.16
G1A U2G G6A A43C C66U A69G A70G C71U | -0.612
G1A U2G C27U A43C C66A C71U | -0.377
G1A U2G G6A C27U | -0.0861
G1A U2G G6A C27U C46U A70U C71U | -0.15
G1A U2G G6A C27U C46U A69G A70U | -0.233
G1A U2G G6A C27U C46U A69G A70G | -0.226
G1A U2G G6A C46U A69G A70G C71U | -0.162
G1A U2G G6A A43C C66U A69G A70U | -0.45
G1A U2G C46U C66U A69G A70U | -0.128
G1A U2G C46U C66U A69G A70G | -0.172
G1A U2G G6A C27U C46U C66U A70G C71U | -0.243
G1A U2G G6A A43C C46U | -0.111
G1A U2G C27U A43C C66A A70G C71U | -0.317
G1A U2G C27U C46U C66U A69G C71U | -0.307
G1A U2G G6A C27U A43C C66A A69G A70G C71U | -0.351
G1A U2G G6A C46U C66U A69G A70G | -0.18
G1A U2G G6A C46U C66U A69G A70U | -0.383
G1A U2G C27U A43C C66A A69G A70G | -0.27
G1A U2G C27U A69G C71U | -0.251
G1A U2G C27U C46U C71U | -0.159
G1A U2G G6A C46U | -0.0789
G1A U2G G6A C46U C66A A70U | -0.189
G1A U2G G6A A43C C46U C66U | -0.23

Variant | yeast fitness (ln)
G1A U2G G6A A43C C46U A69G A70U C71U | -0.262
G1A U2G G6A A43C C46U C66U A70U C71U | -0.086
G1A U2G C27U A70U C71U | -0.0262
G1A U2G G6A C27U A43C C46U A69G A70U | -0.279
G1A U2G G6A C27U A43C C46U A69G A70G | -0.382
G1A U2G G6A C27U A43C A69G C71U | -0.673
G1A U2G C27U C71U | -0.108
G1A U2G C46U C66U A70U C71U | -0.185
G1A U2G C27U C66A A69G A70U | -0.187
G1A U2G C27U C46U C66A | -0.0584
G1A U2G C27U C46U C66U | -0.185
G1A U2G C27U A43C C46U C66U A70U C71U | -0.329
G1A U2G G6A C46U C66A A70G C71U | -0.185
G1A U2G G6A C27U A43C C66U A70G C71U | -0.479
G1A U2G G6A A43C A69G A70U C71U | -0.411
G1A U2G G6A C27U C46U A69G A70U C71U | -0.379
G1A U2G C46U A69G | -0.13
G1A U2G C46U C66U | -0.0764
G1A U2G C27U A43C C46U C66A A69G C71U | -0.315
G1A U2G C27U C46U A70U C71U | -0.0144
G1A U2G C27U A43C C46U C66A A70G C71U | -0.224
G1A U2G G6A C27U A70G C71U | -0.336
G1A U2G C27U C46U C66A A70U C71U | -0.185
G1A U2G G6A C27U A69G A70G C71U | -0.443

Variant | yeast fitness (ln)
G1A U2G C27U A43C C66U | -0.123
G1A U2G C27U A43C C66U A70G C71U | -0.383
G1A U2G C27U C66U A69G A70G C71U | -0.416
G1A U2G C27U A43C C46U C66U A69G A70G C71U | -0.3
G1A U2G G6A C46U C66U A70G C71U | -0.517
G1A U2G G6A C46U C66U | -0.13
G1A U2G G6A C46U A70U C71U | -0.559
G1A U2G G6A C27U C46U A70U | -0.189
G1A U2G G6A C27U C46U A70G | -0.237
G1A U2G G6A C27U C46U C66U A69G A70U C71U | -0.542
G1A U2G G6A A43C A69G A70G C71U | -0.29
G1A U2G G6A C27U C66U A69G A70G C71U | -0.402
G1A U2G G6A C27U C46U C66A A70U C71U | -0.249
G1A U2G C46U C66A A70G C71U | -0.198
G1A U2G G6A C27U A43C C46U A69G C71U | -0.283
G1A U2G G6A A43C C46U C66U A69G A70U | -0.306
G1A U2G G6A A43C C46U C66U A69G A70G | -0.275
G1A U2G G6A C46U C66U A70G | -0.11
G1A U2G G6A C46U C66U A70U | -0.251
G1A U2G C27U C46U C66U A70U C71U | -0.434
G1A U2G G6A C27U A43C A69G A70G C71U | -0.354
G1A U2G G6A A69G A70G C71U | -0.298
G1A U2G C27U A43C C66U A69G A70G C71U | -0.294
